dFosB act – activators of mouse delta FosB homodimer | P13346 | purified delta FosB, TAMRA-CDK5 oligo fluorescence polarization; percent of positive-control signal above neutral wells | activation, % at 25 µM | 340,000 compounds, 0.99% hits | AID 493131;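 active = mean activation above about 17%, with every replicate also reaching it, limit read from the data, passing the limit was not always enough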
CAL PDZ FP-1 – human CAL PDZ-peptide interaction inhibition | purified CAL PDZ, TMR-peptide fluorescence polarization, 1 h | 330,000 compounds, 0.02% hits | Q9HD26 | AID 504414 | inhibition, % at 20 µM;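 active = highest replicate inhibition of at least 40%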;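 note: plate controls were DMSO neutral control wells for no effect and unlabeled competitor peptide control wells for full effect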
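Material: tagged CAL PDZ domain; buffer or medium: 25 mM sodium phosphate pH 7.4, 150 mM NaCl, TCEP, IgG, Thesit; compound dosing: single point, 20 µM; schedule: 1 h incubation at room temperature before polarization reading; measured by: FP readout, S and P plane fluorescence; read-out basis: percent inhibition from loss of millipolarization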
CAL PDZ FP-2 – inhibitors of human CAL PDZ peptide binding; Q9HD26; purified CAL PDZ, TMR-peptide fluorescence polarization, 1 h; inhibition, % at 24.9 µM; 300,000 compounds, 0.92% hits; AID 602252;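 active = mean inhibition of at least 30% with at least half of replicates also reaching 30%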;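 note: 0% = DMSO neutral control and 100% = excess unlabeled competitor peptide PRC23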
S100A4 MyoIIA – S100A4-myosin IIA interaction inhibition. P26447. inhibition, % at 10.7 µM. 360,000 compounds, 0.14% hits. S100A4/TAMRA-MyoIIA peptide fluorescence polarization;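 active = mean inhibition of at least 70% across replicates, with every replicate also reaching that level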
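Compound dosing: one dose per compound; test system: human S100A4 monomer with TAMRA-labelled myosin IIA peptide; probe or stimulus: TAMRA-labelled myosin IIA heavy-chain peptide probe, 5 nM; medium: HEPES buffer with Ca2+, pH 7.2; schedule: 5 min incubation before reading; benchmarks: neutral control DMSO, positive control TFP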
CDK5 inh – inhibitors of human CDK5/p35 kinase; 330,000 compounds, 0.01% hits; AID 488839; inhibition, % at 10 µM; Q00535+Q15078; Recombinant CDK5/p35, ADP-Glo luminescence, 60 min;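 active = highest replicate inhibition of at least 50% and at least 75% of replicates reaching 50%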;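 note: plate controls were DMSO neutral control for no effect and GW8510 at 10 µM for full effect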
Target sequence (Q00535 whole entry, looked up): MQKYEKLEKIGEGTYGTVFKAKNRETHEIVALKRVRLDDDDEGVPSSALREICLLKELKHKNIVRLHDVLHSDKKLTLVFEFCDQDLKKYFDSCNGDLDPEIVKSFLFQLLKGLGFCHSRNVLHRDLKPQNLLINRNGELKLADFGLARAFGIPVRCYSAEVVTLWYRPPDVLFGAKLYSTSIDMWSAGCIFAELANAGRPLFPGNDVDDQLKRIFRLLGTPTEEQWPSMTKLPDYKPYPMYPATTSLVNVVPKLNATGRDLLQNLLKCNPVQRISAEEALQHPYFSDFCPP
Target sequence (Q15078 whole entry, looked up): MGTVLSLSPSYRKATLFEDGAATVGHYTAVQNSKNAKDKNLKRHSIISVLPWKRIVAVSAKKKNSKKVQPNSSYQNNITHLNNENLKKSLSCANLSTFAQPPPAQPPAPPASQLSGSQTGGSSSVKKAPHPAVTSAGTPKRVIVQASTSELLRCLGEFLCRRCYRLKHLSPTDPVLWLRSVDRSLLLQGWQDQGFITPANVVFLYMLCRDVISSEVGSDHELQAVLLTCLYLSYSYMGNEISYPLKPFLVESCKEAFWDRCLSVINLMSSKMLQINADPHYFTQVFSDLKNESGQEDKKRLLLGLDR
C2C12 statin – protects C2C12 myotubes from simvastatin toxicity | AID 602340 | ATP luminescence, 48 h; scaled: DMSO 0, geranylgeraniol control 100 | 330,000 compounds, 0.78% hits | rescue of ATP level, % at 7.49 µM;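 active = mean ATP rescue above about 67%, or every replicate alone reaching that limit, limit read from the data, passing the limit was not always enough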;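 note: myotubes were challenged with 10 µM simvastatin during compound exposure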
Starred values were filed as active, the others as inactive. Rows were chosen to be rich in hits. Some 2% of all compounds tested hit in one or more screens of this group.

CCc1nnc(NC(=O)Cc2ccc(OC)c(S(=O)(=O)N3CCOCC3)c2)s1 was read as S100A4 MyoIIA -2 and C2C12 statin 8.
C=CCn1c(SCC(=O)Nc2cccc(C)c2)nnc1-c1cnccn1 was read as dFosB act -4, CAL PDZ FP-1 0, CDK5 inh 0 and C2C12 statin -5.
Screening O=C(COC(=O)c1cc(Br)ccc1O)Nc1ccc2c(c1)OCCO2 returned dFosB act 23*, CAL PDZ FP-1 0, S100A4 MyoIIA 2, CDK5 inh -2 and C2C12 statin 8.
C[C@@H]1CCCCO[C@H](CN(C)C(=O)Cc2ccccc2)[C@@H](C)CN([C@@H](C)CO)C(=O)c2cc(NC(=O)Nc3ccc(C(F)(F)F)cc3)ccc2O1 was read as S100A4 MyoIIA 2 and C2C12 statin -134.
O=C(CN(CC1CCCO1)S(=O)(=O)c1ccc(S(=O)(=O)NCC2CCCO2)cc1)Nc1ccccc1 (stereo unspecified) was read as dFosB act 4, CAL PDZ FP-1 0, CAL PDZ FP-2 -3, S100A4 MyoIIA 3, CDK5 inh 0 and C2C12 statin -17.
`CCc1ccc(-c2nc(SCC(=O)c3c(N)n(C4CC4)c(=O)[nH]c3=O)n[nH]2)cc1` gave dFosB act 42*, CAL PDZ FP-1 0, CAL PDZ FP-2 -1, S100A4 MyoIIA 1, CDK5 inh 0 and C2C12 statin -19.
For COc1cc(C(=O)Oc2cccc(C)c2)cc(OC)c1OC the results were dFosB act -9, CAL PDZ FP-1 0, CDK5 inh -1 and C2C12 statin 117*.
For CCc1c(C)[nH]c2ccc(C)cc2c1=O the results were dFosB act 2, CAL PDZ FP-1 -1, CAL PDZ FP-2 -7, CDK5 inh 1 and C2C12 statin -25.
Screening COc1ccc(C(=O)OC2C(OC)OCC(O)C2O)cc1 (stereo unspecified) returned dFosB act -2, CAL PDZ FP-1 19, CAL PDZ FP-2 44*, S100A4 MyoIIA 1, CDK5 inh 0 and C2C12 statin -5.
For CCn1c2ccc(/C(C)=N\O)cc2c2cc(/C(C)=N\O)ccc21 the results were dFosB act -5, CAL PDZ FP-1 0, CDK5 inh 0 and C2C12 statin 4.
`COc1cccc(C(=O)Nc2ccc(N(C)C)cc2)c1OC` gave dFosB act -6, CAL PDZ FP-1 -2, CAL PDZ FP-2 -2, CDK5 inh 1 and C2C12 statin 90*.
Cn1cnc2nc[nH]c2c1=S was read as dFosB act 6, CAL PDZ FP-1 0, CAL PDZ FP-2 -21, S100A4 MyoIIA 7, CDK5 inh 2 and C2C12 statin 75*.
Cc1cn(C(C)C)c(=O)n(-c2ccccc2)c1=O was read as dFosB act 0, CAL PDZ FP-2 33*, S100A4 MyoIIA -5, CDK5 inh -2 and C2C12 statin 1.
`CCOC(=O)C1(C)NC(c2ccc(N(C)C)cc2)C2C(=O)N(CC)C(=O)C21` (stereo unspecified) gave dFosB act 0, CAL PDZ FP-1 0, CAL PDZ FP-2 1, CDK5 inh 1 and C2C12 statin 1.
Screening CC1(C)Cc2c(sc(NC(=O)c3ccc(C(=O)c4ccccc4)cc3)c2C(N)=O)C(C)(C)N1 returned dFosB act 44*, CAL PDZ FP-1 -2, CAL PDZ FP-2 -4, S100A4 MyoIIA -2 and CDK5 inh 0.
`COc1cc2oc3ccccc3c2cc1N(CC(=O)N1CCCCC1)S(=O)(=O)c1ccc(C)cc1` gave dFosB act -7, CAL PDZ FP-1 0, CAL PDZ FP-2 -2, CDK5 inh 0 and C2C12 statin 106*.
`CCCNC(=S)Nc1ccc(Cl)cc1C` gave dFosB act 0, CAL PDZ FP-1 -1, CAL PDZ FP-2 50* and CDK5 inh 1.
`C[C@@H]1CN([C@H](C)CO)C(=O)c2cc(NC(=O)Nc3ccccc3)ccc2O[C@H]1CN(C)C(=O)Nc1ccccc1` gave S100A4 MyoIIA 38 and C2C12 statin 1.
O=C(Nc1ccc2c(c1)OCCO2)c1cc(-c2ccccn2)nc2ccc(Br)cc12 was read as dFosB act inconclusive, CAL PDZ FP-1 0, CAL PDZ FP-2 4, S100A4 MyoIIA 21, CDK5 inh -1 and C2C12 statin -2.
Screening COc1ccc(C)cc1-n1c(SCC(=O)Nc2cc(C)on2)nc2sc(C)c(C)c2c1=O returned dFosB act -2, CAL PDZ FP-2 81* and CDK5 inh 0.
`Cc1ccc(N2CCN(C(=O)c3ccccc3F)CC2)c(C)c1` gave dFosB act -2, CAL PDZ FP-1 0, CAL PDZ FP-2 -1, S100A4 MyoIIA 1, CDK5 inh -2 and C2C12 statin -21.
`Cc1ccc(NC(=O)CSc2ccc(-c3ccco3)nn2)cc1` gave dFosB act -2, CAL PDZ FP-1 -2, CAL PDZ FP-2 -4, S100A4 MyoIIA 0 and CDK5 inh 0.
For CC(C)(C)[C@@H]1C=C(C(=O)Nc2ccccc2)O[C@H](OCc2ccc(CO)cc2)C1 the results were dFosB act -4, CAL PDZ FP-1 0, CAL PDZ FP-2 -3, S100A4 MyoIIA 98*, CDK5 inh -2 and C2C12 statin 15.
Screening Cn1c(NCc2ccco2)nc2c1c(=O)n(Cc1ccc(Cl)c(Cl)c1)c(=O)n2C returned dFosB act -4, CAL PDZ FP-1 -1, CAL PDZ FP-2 76*, CDK5 inh -2 and C2C12 statin 20.
O=C(CCN1CCOCC1)Nc1cc(C(=O)Nc2ccccc2F)ccc1N1CC2CC(C1)c1cccc(=O)n1C2 (stereo unspecified) was read as dFosB act -11, CAL PDZ FP-1 -1, CAL PDZ FP-2 69*, S100A4 MyoIIA -1, CDK5 inh -1 and C2C12 statin -2.
For COc1ccc(NC(=O)Nc2ccc3c(c2)C(=O)N([C@H](C)CO)C[C@H](C)[C@H](CN(C)C(=O)C2CCCCC2)OCCCC[C@H](C)O3)cc1 the results were S100A4 MyoIIA 0 and C2C12 statin 71*.
COc1ccc(-n2nc(C(=O)NCC(=O)N3CCN(c4ccccn4)CC3)c3ccccc3c2=O)c(OC)c1 was read as dFosB act -4, CAL PDZ FP-1 -2, CAL PDZ FP-2 43*, S100A4 MyoIIA 0, CDK5 inh -3 and C2C12 statin 0.
Cc1ccc(/C=C/C(=O)c2c(C)cc(C)[nH]c2=O)cc1 was read as dFosB act -4, CAL PDZ FP-1 0, CAL PDZ FP-2 -2, S100A4 MyoIIA 4, CDK5 inh -2 and C2C12 statin 3.
For COc1ccc(NC(=O)Cn2nnc(C(=O)NCc3cccs3)c2N)cc1OC the results were dFosB act 6, CAL PDZ FP-1 0, S100A4 MyoIIA 3, CDK5 inh -1 and C2C12 statin -6.

Compound activity (PubChem BioAssay)
